Here are results for 21 compounds from PubChem BioAssay.

Experiment [1] can be described thus: HUVEC growth inhibition – cell-based, human, primary screen (AID 575;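 active = viability at or below 30% in both replicate assays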;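 note: 100% = median of untreated cell wells with 0.1% DMSO on each plate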). Particulars: HUVEC proliferation, CellTiter-Glo luminescence, 72 h; at 10 µM; stronger effect = lower value. The procedure, abridged: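 Test system: primary human umbilical vein endothelial cells; medium: endothelial basal medium with 2% FBS plus growth supplements; dosing: 10 µM compound only; times: 72 h treatment at 37 °C; signal: CTG luminescence; read-out: % viability relative to median vehicle-well signal on each plate; control set: vehicle and MePR control wells; plate: 384-well, collagen-coated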

The nature of experiment [2]: H69AR cell proliferation blockers – human, duplicate replicates, primary screen (AID 580).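 Note: 100% = mean luminescence of untreated wells and 0% = no signal.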 The note with it: H69AR lung tumor cells viability, ATP luminescence, 72 h; at 10 µM; stronger effect = lower value.
The nature of experiment [3]: MRP1 drug-resistance reversers in H69AR cells – cell-based, doxorubicin co-treatment, pilot screen (AID 601;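 active = viability loss from added drug above about 55%, and viability with drug at most 40%, in both replicates, limit read from the data, passing the limit was not always enough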). Particulars: CellTiter-Glo, 72 h, at 10 µM; for differential viability (reversal): stronger effect = higher value.
The nature of experiment [4]: yeast transport mutant growth inhibition pilot in 384-well plates, post-Golgi transport modulator project (AID 636; in the data active = inhibition above about 31%). The note with it: absorbance 615 nm, about 18 h, stronger effect = higher value.
A short description of experiment [5]: growth suppression of yeast trafficking mutant, preliminary HTS, modulators of trafficking downstream of Golgi apparatus project, 1536-format plate, OD 615 nm (AID 637; in the data active = inhibition above about 30%). The note with it: yeast transport mutant growth, absorbance 615 nm, 18 h; stronger effect = higher value.
The mark [6] stands for this setting: H69AR cells + 2 uM doxorubicin, measured here: viability with 2 uM doxorubicin, stronger effect = lower value.
The mark [7] stands for this setting: H69AR cells, compound alone cytotoxicity.

Activity calls are given as the source filed them.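 Rule for the calls, unless noted: active = viability at or under a set limit in both replicates, limit being median viability minus 3 SD (cut at about 48% in these data, passing the limit was not always enough); inconclusive = at or under the limit in just one replicate; inactive = at or above the limit in both replicates.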

Broadly, the viability is a read-out of living cells in per cent, often relative to untreated cells. In general, inhibition refers to the relative decrease from the control value, in per cent. On to `Cn1c(Cc2cccs2)nnc1SCC(=O)N1CCc2ccccc21`, for which the viability in experiment [1] is 94.1% (inactive); in experiment [2], 84.3% (inactive); in experiment [3] (setting [6]) it was 94%; in experiment [3] (setting [7]) it was 84.3%. In addition, in experiment [3] (H69AR cells + 2 uM doxorubicin), the differential viability (reversal) is -9.72% (inactive). Also, the inhibition in experiment [4] was -0.66% (inactive); in experiment [5] it was -8.1% (inactive).

Consider `Cc1ccc2nsnc2c1S(=O)(=O)N1CCN(Cc2ccc3c(c2)OCO3)CC1`, for which the viability in experiment [1] was 91% (inactive); in experiment [2], 91% (inactive); in experiment [3] (setting [6]), 89.3%; in experiment [3] (setting [7]) it was 91%. For the same compound, the differential viability (reversal) in experiment [3] (H69AR cells + 2 uM doxorubicin) is 1.65% (inactive). Further, the inhibition was -3.03% (inactive) in experiment [4] and 2.86% (inactive) in experiment [5].

As to `CCN(CC(=O)Nc1c(C(=O)OC)[nH]c2ccccc12)c1ccc2c(c1)OCO2`, the viability in experiment [1] was 67.8% (inactive); in experiment [2] it was 72% (inactive); in experiment [3] (setting [6]), 78.8%; in experiment [3] (setting [7]), 72%. Besides, the differential viability (reversal) in experiment [3] (H69AR cells + 2 uM doxorubicin) is -6.82% (inactive). Further, the values for the inhibition in experiment [4] and in experiment [5] were -5.2% (inactive) and -2.22% (inactive), respectively.

Turning to `CCOC(=O)CSc1nnc(-c2ccc(Cl)cc2Cl)o1`, the viability in experiment [1] was 105% (inactive); in experiment [2], 101% (inactive); in experiment [3] (setting [6]) it was 97.4%; in experiment [3] (setting [7]), 101%. In experiment [3] (H69AR cells + 2 uM doxorubicin), the differential viability (reversal) was 3.39% (inactive). Also, the inhibition in experiment [4] was -5.07% (inactive); in experiment [5] it was -0.16% (inactive).

For `CN(CC(=O)Nc1ccncc1)S(=O)(=O)c1ccccc1`, the viability in experiment [1] is 110% (inactive); in experiment [2], 95.8% (inactive); in experiment [3] (setting [6]), 83.9%; in experiment [3] (setting [7]), 95.8%. Moreover, in experiment [3] (H69AR cells + 2 uM doxorubicin), the differential viability (reversal) was 11.9% (inactive). Also, the values for the inhibition in experiment [4] and in experiment [5] were -7.63% (inactive) and -0.63% (inactive), respectively.

As to `CCOc1ccc(OCc2cccc(C(=O)N3CCOCC3)c2)cc1`, the viability in experiment [1] was 83.9% (inactive); in experiment [2] it was 94.5% (inactive); in experiment [3] (setting [6]), 94.2%; in experiment [3] (setting [7]), 94.5%. In addition, the differential viability (reversal) in experiment [3] (H69AR cells + 2 uM doxorubicin) is 0.305% (inactive). The inhibition in experiment [4] is -5.87% (inactive); in experiment [5], 2.7% (inactive).

With `Cn1c(SCc2c(F)cccc2Cl)nnc1-c1cccs1`, the viability was 112% (inactive) in experiment [1], 87.9% (inactive) in experiment [2], 77.6% in experiment [3] (setting [6]) and 87.9% in experiment [3] (setting [7]). Besides, in experiment [3] (H69AR cells + 2 uM doxorubicin), the differential viability (reversal) is 10.2% (inactive). Moreover, the inhibition in experiment [4] is -1.33% (inactive); in experiment [5], -5.87% (inactive).

As for `Cc1nc(NC2=NCN(CCc3ccccc3)CN2)nc2c(C)cccc12`, the viability in experiment [1] was 81.9% (inactive); in experiment [2] it was 78% (inactive); in experiment [3] (setting [6]), 93.7%; in experiment [3] (setting [7]), 78%. Moreover, the differential viability (reversal) in experiment [3] (H69AR cells + 2 uM doxorubicin) was -15.7% (inactive). Also, the inhibition in experiment [4] is -3.82% (inactive); in experiment [5], 4.76% (inactive).

`Cc1cc(NC(=O)c2cc(-c3ccco3)on2)n(-c2ccccc2)n1`: the viability was 80.7% (inactive) in experiment [1], 106% (inactive) in experiment [2], 92.6% in experiment [3] (setting [6]) and 106% in experiment [3] (setting [7]). In experiment [3] (H69AR cells + 2 uM doxorubicin), the differential viability (reversal) is 13% (inactive). Besides, the results for the inhibition in experiment [4] and in experiment [5] were -2.5% (inactive) and 1.9% (inactive), respectively.

For `Cc1cccc(-n2c(N)c(C(=O)N3CCN(C)CC3)sc2=S)c1`, the viability is 101% (inactive) in experiment [1], 92.2% (inactive) in experiment [2], 84.2% in experiment [3] (setting [6]) and 92.2% in experiment [3] (setting [7]). Also, in experiment [3] (H69AR cells + 2 uM doxorubicin), the differential viability (reversal) was 8.09% (inactive). The inhibition is -0.39% (inactive) in experiment [4] and -7.3% (inactive) in experiment [5].

Turning to `CC(OC(=O)c1cccc(NS(C)(=O)=O)c1)C(=O)Nc1ccc(N2CCOCC2)cc1` (configuration not stated), the viability in experiment [1] was 98.9% (inactive); in experiment [2], 96% (inactive); in experiment [3] (setting [6]), 86.1%; in experiment [3] (setting [7]), 96%. Moreover, the differential viability (reversal) in experiment [3] (H69AR cells + 2 uM doxorubicin) was 9.84% (inactive). The inhibition was 0.78% (inactive) in experiment [4] and -2.54% (inactive) in experiment [5].

As for `O=C(Nc1nccs1)c1cccc(NC(=O)C2CC2)c1`, the viability was 103% (inactive) in experiment [1], 87.5% (inactive) in experiment [2], 79.1% in experiment [3] (setting [6]) and 87.5% in experiment [3] (setting [7]). Besides, the differential viability (reversal) in experiment [3] (H69AR cells + 2 uM doxorubicin) was 8.43% (inactive). Further, the results for the inhibition in experiment [4] and in experiment [5] were -6.13% (inactive) and -0.48% (inactive), respectively.

On to `Fc1c(F)c(F)c(CSc2nc3ccccc3[nH]2)c(F)c1F`, for which the viability in experiment [1] was 105% (inactive); in experiment [2], 95.8% (inactive); in experiment [3] (setting [6]), 84%; in experiment [3] (setting [7]) it was 95.8%. Besides, in experiment [3] (H69AR cells + 2 uM doxorubicin), the differential viability (reversal) was 11.8% (inactive). For the same compound, the inhibition in experiment [4] is 0.65% (inactive); in experiment [5], 3.02% (inactive).

For the compound `O=C1CC(Cc2ccccc2)C(=O)N1CCc1ccc2c(c1)OCO2` (configuration not stated), the viability was 97.7% (inactive) in experiment [1], 102% (inactive) in experiment [2], 97.7% in experiment [3] (setting [6]) and 102% in experiment [3] (setting [7]). Also, the differential viability (reversal) in experiment [3] (H69AR cells + 2 uM doxorubicin) is 4.62% (inactive). The inhibition in experiment [4] was -5.32% (inactive); in experiment [5] it was 3.65% (inactive).

For the compound `COc1ccccc1N1CCN(C(=O)C2CC=CCC2C(=O)O)CC1` (configuration not stated), the viability in experiment [1] is 97.3% (inactive); in experiment [2], 93.1% (inactive); in experiment [3] (setting [6]), 86.5%; in experiment [3] (setting [7]) it was 93.1%. In addition, the differential viability (reversal) in experiment [3] (H69AR cells + 2 uM doxorubicin) is 6.56% (inactive). Further, the inhibition was -4.61% (inactive) in experiment [4] and 2.54% (inactive) in experiment [5].

Turning to `CC1CN(c2nc3ccccc3nc2C(C#N)C(=O)NCc2ccc3c(c2)OCO3)CC(C)O1` (configuration not stated), the viability in experiment [1] is 84.6% (inactive); in experiment [2] it was 91.2% (inactive); in experiment [3] (setting [6]), 96.6%; in experiment [3] (setting [7]), 91.2%. For the same compound, the differential viability (reversal) in experiment [3] (H69AR cells + 2 uM doxorubicin) was -5.39% (inactive). Further, the inhibition in experiment [4] is -4.93% (inactive); in experiment [5] it was 4.76% (inactive).

On to `CCOc1ccc(OCc2cccc(C(=O)N3CCCC3)c2)cc1`, for which the viability in experiment [1] was 110% (inactive); in experiment [2], 92.9% (inactive); in experiment [3] (setting [6]), 86%; in experiment [3] (setting [7]) it was 92.9%. Further, the differential viability (reversal) in experiment [3] (H69AR cells + 2 uM doxorubicin) is 6.89% (inactive). For the same compound, the inhibition was -4.13% (inactive) in experiment [4] and -3.49% (inactive) in experiment [5].

As for `COCCOC(=O)C1=C(C)NC(=O)CC1c1cc2c(cc1Br)OCO2` (configuration not stated), the viability in experiment [1] is 89.4% (inactive); in experiment [2], 97.4% (inactive); in experiment [3] (setting [6]), 72.4%; in experiment [3] (setting [7]), 97.4%. Further, the differential viability (reversal) in experiment [3] (H69AR cells + 2 uM doxorubicin) was 25.1% (inactive). In addition, the inhibition is -4.67% (inactive) in experiment [4] and 2.86% (inactive) in experiment [5].

Regarding `Cc1cc(C)n(Cc2nc3ccccc3n2C)n1`, the viability is 92.9% (inactive) in experiment [1], 99% (inactive) in experiment [2], 90.9% in experiment [3] (setting [6]) and 99% in experiment [3] (setting [7]). Also, the differential viability (reversal) in experiment [3] (H69AR cells + 2 uM doxorubicin) was 8.18% (inactive). For the same compound, the inhibition in experiment [4] was 0.52% (inactive); in experiment [5], 4.92% (inactive).

In the case of `Nc1nc(NCc2ccco2)nn1-c1ccccc1`, the viability in experiment [1] was 98% (inactive); in experiment [2] it was 96.7% (inactive); in experiment [3] (setting [6]), 80.9%; in experiment [3] (setting [7]), 96.7%. Besides, the differential viability (reversal) in experiment [3] (H69AR cells + 2 uM doxorubicin) is 15.7% (inactive). Also, the results for the inhibition in experiment [4] and in experiment [5] were -7.07% (inactive) and 6.03% (inactive), respectively.

On to `Cn1c(-c2ccc(F)cc2)cnc1NCc1ccccc1`, for which the viability in experiment [1] was 108% (inactive); in experiment [2] it was 66.2% (inactive); in experiment [3] (setting [6]) it was 81.6%; in experiment [3] (setting [7]), 66.2%. Also, the differential viability (reversal) in experiment [3] (H69AR cells + 2 uM doxorubicin) was -15.4% (inactive). Besides, the inhibition in experiment [4] was -3.03% (inactive); in experiment [5] it was 4.6% (inactive).
